Converted amounts (≈) assume the structure as drawn.

The assay has as its system Mycobacterium tuberculosis. In words: Antitubercular activity against Mycobacterium tuberculosis H37Rv after 6 days by MTT reduction assay. It is filed as functional. To be noted: 144 h. Put shortly:
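Strain H37Rv tested in 7H9 broth across serial twofold compound dilutions, bacilli added to each well. Incubated 6 days, then MTT (1 mg/mL) added for one further day. Formazan solubilized and absorbance read at 570 nm. MIC taken as lowest concentration inhibiting growth, with untreated bacilli serving as growth control.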
Background: Tetrazolium assays rely on reduction of a dye to a coloured formazan, in cell work by metabolically active cells.
`COc1ccc(/C=C/C(=O)NCCNC(C)=O)cc1`: the minimal inhibitory concentration (MIC) is more than 500 µg/mL.
As for `CC(C)=CCC/C(C)=C/COc1ccc(/C=C/C(=O)Nc2ccccn2)cc1`, the MIC was 1 µg/mL (≈ 2.66 µM).
Take `COc1cc(/C=C/C(=O)SCCNC(C)=O)ccc1O`: the lowest concentration to inhibit growth (MIC) was 125 µg/mL (≈ 423 µM).
Regarding `COc1ccc(/C=C/C(=O)Nc2ccccn2)cc1OC`, inhibition of growth (MIC) required 125 µg/mL (≈ 440 µM).
In turn, `CC(=O)NCCSC(=O)/C=C/c1ccc(OC/C=C(/C)CC/C=C(/C)CCC=C(C)C)cc1` registered an MIC of 0.6 µg/mL (≈ 1.28 µM). This MIC lies about 210-fold lower than the previous one.
As to `CC(=O)NCCNC(=O)/C=C/c1ccc(OCC=C(C)C)cc1`, the MIC turned out to be 63 µg/mL (≈ 199 µM).
In the case of `O=C(/C=C/c1ccc(O)cc1)Sc1ccccc1`, 8 µg/mL (≈ 31.2 µM) was the least that counted as inhibitory (MIC).
In turn, `CC(C)=CCOc1ccc(/C=C/C(=O)Nc2ccccn2)cc1` came in with an MIC of 16 µg/mL (≈ 51.9 µM).
As for `COc1ccc(/C=C/C(=O)Nc2ccccn2)cc1`, the MIC came to 63 µg/mL (≈ 248 µM).
`CC(=O)NCCSC(=O)/C=C/c1ccc(OCC=C(C)C)cc1`: the MIC is 32 µg/mL (≈ 96 µM). This MIC lies about 2-fold lower than the previous one.
For the molecule `COc1ccc(/C=C/C(=O)NCCc2c[nH]c3ccccc23)cc1`, the MIC came out at 500 µg/mL (≈ 1560 µM).
As to `CC(=O)NCCSC(=O)/C=C/c1ccc(O)cc1`, the lowest concentration to inhibit growth (MIC) was 63 µg/mL (≈ 237 µM).
In the case of `CC(C)=CCOc1ccc(/C=C/C(=O)NCCc2c[nH]c3ccccc23)cc1`, the MIC worked out at 63 µg/mL (≈ 168 µM).
`CC(=O)NCCSC(=O)/C=C/c1ccc(OC/C=C(\C)CCC=C(C)C)cc1` yielded an MIC of 0.6 µg/mL (≈ 1.49 µM). Compared with the last molecule, the MIC is about 100-fold lower.
Consider `COc1cc(/C=C/C(=O)NCCc2c[nH]c3ccccc23)ccc1O`, for which 8 µg/mL (≈ 23.8 µM) was the least that counted as inhibitory (MIC).
Then `CC(=O)NCCNC(=O)/C=C/c1ccc(OC/C=C(\C)CCC=C(C)C)cc1`, with 0.1 µg/mL (≈ 0.26 µM).
Take `COc1cc(/C=C/C(=O)Sc2ccccc2)ccc1O`: the MIC is 8 µg/mL (≈ 27.9 µM).
`COc1cc(/C=C/C(=O)SCCNC(C)=O)cc(OC)c1O` displayed a minimum inhibitory concentration (MIC) of 125 µg/mL (≈ 384 µM).
With `CC(C)=CCC/C(C)=C/COc1ccc(/C=C/C(=O)NCCc2c[nH]c3ccccc23)cc1`, the MIC worked out at 32 µg/mL (≈ 72.3 µM).
In turn, `COc1ccc(/C=C/C(=O)SCCNC(C)=O)cc1` yielded an MIC of 63 µg/mL (≈ 226 µM).

One may read the MIC as the smallest concentration in the dilution series that meets the test's criterion for growth inhibition.

For the origin of these results see ChEMBL document CHEMBL1149077, “Synthesis and evaluation of a novel series of pseudo-cinnamic derivatives as antituberculosis agents” (2009).
